# Reference: ChEMBL document CHEMBL1156597, “Structure-activity relationship of kahalalide F synthetic analogues” (J Med Chem, 2008)
# How the values were obtained:
# HT-29 = assay: Cytotoxicity against human HT29 cells after 48 hrs by SRB assay; type: functional, cell-based; conditions: Homo sapiens, HT-29, 48 h; for CC50: read-out: LC50 (the source's name)
# In short: (§1)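 Cells grown in RPMI 1640 with 10% FBS and penicillin/streptomycin at 37 °C and 5% CO₂, trypsinized, then seeded at 5 × 10³/well. After 18 h drug-free attachment, samples in DMSO/EtOH/PBS (0.5:0.5:99) were added for 48 h continuous exposure. Cells were fixed with cold TCA (1 h, 4 °C) and stained with SRB (10 min). Tris-solubilized stain read at 490 nm. Triplicate wells, mean ± SD; GI₅₀ derived.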
# SK-BR-3 = assay: Cytotoxicity against human SKBR3 cells after 48 hrs by SRB assay; type: functional; conditions: SK-BR-3, 48 h; for CC50: read-out: LC50 (the source's name); for GI50: read-out: GI50; in short: as §1
# LoVo [1] = assay: Cytotoxicity against human LoVo cells after 48 hrs by SRB assay; type: functional; conditions: for CC50: read-out: LC50 (the source's name)
# LoVo [2] = assay: Cytotoxicity against human doxorubicin resistant LoVo cells after 48 hrs by SRB assay; type: functional; conditions: for CC50: read-out: LC50 (the source's name); in short: as §1
# [3] = Cytotoxicity against human IGROV cells after 48 hrs by SRB assay; type: functional; conditions: for CC50: read-out: LC50 (the source's name); in short: as §1
# HeLa = assay: Cytotoxicity against human HeLa cells after 48 hrs by SRB assay; type: functional; conditions: read-out: LC50 (the source's name); in short: as §1
# DU-145 = assay: Cytotoxicity against human DU145 cells after 48 hrs by SRB assay; type: functional, cell-based; conditions: Homo sapiens, DU-145, 48 h; for CC50: read-out: LC50 (the source's name); in short: as §1
# K562 = assay: Cytotoxicity against human K562 cells after 48 hrs by SRB assay; type: functional; conditions: K562, 48 h; for CC50: read-out: LC50 (the source's name); in short: as §1
# [4] = Cytotoxicity against human HeLa-APL cells after 48 hrs by SRB assay; type: functional; in short: as §1
# A549 = assay: Cytotoxicity against human A549 cells after 48 hrs by SRB assay; type: functional, cell-based; conditions: Homo sapiens, A549, 48 h; for GI50: read-out: GI50; in short: as §1
# PANC-1 = assay: Cytotoxicity against human PANC1 cells after 48 hrs by SRB assay; type: functional; conditions: PANC-1, 48 h; for CC50: read-out: LC50 (the source's name); in short: as §1
# [5] = Cytotoxicity against human IGROV-ET cells after 48 hrs by SRB assay; type: functional; conditions: for CC50: read-out: LC50 (the source's name); in short: as §1
# SK-MEL-28 = assay: Cytotoxicity against human SK-MEL-28 cells after 48 hrs by SRB assay; type: functional, cell-based; conditions: Homo sapiens, SK-MEL-28, 48 h; for GI50: read-out: GI50; for CC50: read-out: LC50 (the source's name); in short: as §1
# LNCaP = assay: Cytotoxicity against human LNcaP cells after 48 hrs by SRB assay; type: functional; conditions: for CC50: read-out: LC50 (the source's name); in short: as §1
Compound,CC50 (HT-29),CC50 (SK-BR-3),GI50 (LoVo [1]),TGI (LoVo [1]),CC50 (LoVo [1]),GI50 (LoVo [2]),TGI (LoVo [2]),CC50 (LoVo [2]),GI50 ([3]; read-out: GI50),CC50 [3],CC50 (HeLa),CC50 (DU-145),GI50 (K562),CC50 (K562),LC50 (concentration giving 50% net cell kill) [4],LC50 (A549),CC50 (PANC-1),CC50 [5],CC50 (SK-MEL-28),CC50 (LNCaP),other results
C/C=C1\NC(=O)[C@H](Cc2ccccc2)NC(=O)[C@@H](C(C)C)NC(=O)[C@@H]([C@H](C)CC)NC(=O)[C@H](NC(=O)[C@H](NC(=O)[C@H](CCCN)NC(=O)[C@H]2CCCN2C(=O)[C@H](NC(=O)[C@@H](NC(=O)[C@@H]2CCCN2C(=O)[C@H](NC(=O)CCCC(C)C)C(C)C)C(C)C)C(C)C)[C@H](C)CC)[C@H](C)OC(=O)[C@H](C(C)C)NC1=O,4310 nM,302 nM,4660 nM,4050 nM,3380 nM,2860 nM,2330 nM,396 nM,4520 nM,585 nM,967 nM,1430 nM,1480 nM,1920 nM,934 nM,4690 nM,2280 nM,920 nM,1670 nM,982 nM,GI50 (HT-29): 4630 nM; TGI (HT-29): 4480 nM; GI50 [3]: 280 nM; TGI (K562): 1690 nM; TGI (A549): 1530 nM; GI50 (A549): 1610 nM; GI50 (PANC-1): 5140 nM; TGI (PANC-1): 4520 nM; TGI (SK-MEL-28): 2330 nM; GI50 (SK-MEL-28): 2440 nM
C/C=C1\NC(=O)[C@@H](Cc2ccccc2)NC(=O)[C@H](C(C)C)NC(=O)[C@H]([C@H](C)CC)NC(=O)[C@@H](NC(=O)[C@@H](NC(=O)[C@@H](CCCN)NC(=O)[C@@H]2CCCN2C(=O)[C@@H](NC(=O)[C@H](NC(=O)[C@H](NC(=O)[C@@H](NC(=O)CCCC(C)C)C(C)C)[C@@H](C)O)C(C)C)C(C)C)[C@H](C)CC)[C@H](C)OC(=O)[C@H](C(C)C)NC1=O,3790 nM,1690 nM,,,5540 nM,,,4080 nM,161000 nM,72000 nM,1910 nM,10600 nM,2530 nM,25300 nM,2360 nM,1920 nM,8900 nM,2130 nM,1770 nM,4920 nM,TGI [3]: 134000 nM; TGI (K562): 10500 nM
C/C=C1\NC(=O)[C@H](Cc2ccccc2)NC(=O)[C@@H](C(C)C)NC(=O)[C@@H]([C@H](C)CC)NC(=O)[C@H](NC(=O)[C@H](NC(=O)[C@H](CCCN)NC(=O)[C@H]2CCCN2C(=O)[C@H](NC(=O)[C@@H](NC(=O)[C@H](CCCN)NC(=O)[C@H](NC(=O)CCCC(C)C)C(C)C)C(C)C)C(C)C)[C@H](C)CC)[C@H](C)OC(=O)[C@H](C(C)C)NC1=O,446 nM,296 nM,4940 nM,4180 nM,3330 nM,2880 nM,2700 nM,484 nM,4700 nM,576 nM,951 nM,1400 nM,1620 nM,2180 nM,9600 nM,4620 nM,2240 nM,957 nM,1640 nM,1120 nM,GI50 (HT-29): 5900 nM; TGI (HT-29): 5140 nM; GI50 [3]: 292 nM; TGI (K562): 1890 nM; GI50 (LNCaP): 675 nM; TGI (LNCaP): 2240 nM
CC[C@@H](C)[C@@H](NC(=O)[C@H](CCCN)NC(=O)[C@H]1CCCN1C(=O)[C@H](NC(=O)[C@@H](NC(=O)[C@@H](NC(=O)[C@H](NC(=O)CCCC(C)C)C(C)C)[C@@H](C)O)C(C)C)C(C)C)C(=O)N[C@H]1C(=O)N[C@H]([C@H](C)CC)C(=O)N[C@H](C(C)C)C(=O)N[C@@H](Cc2ccccc2)C(=O)NCC(=O)N[C@@H](C(C)C)C(=O)O[C@H]1C,775 nM,683 nM,1840 nM,1850 nM,1680 nM,830 nM,1020 nM,362 nM,1640 nM,361 nM,526 nM,953 nM,2530 nM,1970 nM,1450 nM,1460 nM,1810 nM,308 nM,1780 nM,1420 nM,GI50 (HT-29): 2260 nM; TGI (HT-29): 2120 nM; TGI (SK-BR-3): 1640 nM; GI50 (SK-BR-3): 1660 nM; GI50 [3]: 748 nM; TGI (DU-145): 1160 nM; GI50 (DU-145; read-out: GI50): 1410 nM; TGI (K562): 3040 nM; GI50 [4]: 1830 nM; TGI [4]: 2860 nM; TGI (A549): 2100 nM; GI50 (A549): 1630 nM; GI50 [5]: 465 nM; GI50 ([5]; read-out: GI50): 722 nM; TGI (SK-MEL-28): 1700 nM; GI50 (SK-MEL-28): 1390 nM; GI50 (LNCaP): 2740 nM; TGI (LNCaP): 2780 nM
C/C=C1\NC(=O)[C@H](Cc2ccccc2)NC(=O)[C@@H](C(C)C)NC(=O)[C@@H]([C@H](C)CC)NC(=O)[C@H](NC(=O)[C@H](NC(=O)[C@H](CCCN)NC(=O)[C@H]2CCCN2C(=O)[C@H](NC(=O)[C@@H](NC(=O)[C@@H](NC(=O)[C@H](NC(=O)CCCCC(C)=O)C(C)C)[C@@H](C)O)C(C)C)C(C)C)[C@H](C)CC)[C@H](C)OC(=O)[C@H](C(C)C)NC1=O,2350 nM,1050 nM,8590 nM,8100 nM,3900 nM,5050 nM,7660 nM,3710 nM,,851 nM,1370 nM,1670 nM,,1910 nM,1440 nM,1810 nM,2290 nM,638 nM,1840 nM,1390 nM,TGI (SK-BR-3): 6310 nM; GI50 (SK-BR-3): 7270 nM
C/C=C1\NC(=O)[C@H](Cc2ccccc2)NC(=O)[C@@H](C(C)C)NC(=O)[C@@H]([C@H](C)CC)NC(=O)[C@H](NC(=O)[C@H](NC(=O)[C@H](CCCN)NC(=O)[C@H]2CCCN2C(=O)[C@H](NC(=O)[C@@H](NC(=O)[C@@H](NC(=O)[C@@H](C(C)C)N(CCCCCC)CCCCCC)[C@@H](C)O)C(C)C)C(C)C)[C@H](C)CC)[C@H](C)OC(=O)[C@H](C(C)C)NC1=O,2030 nM,3530 nM,,,4060 nM,,,3780 nM,,1210 nM,1050 nM,2280 nM,,1900 nM,1220 nM,1160 nM,2270 nM,4230 nM,1660 nM,1480 nM,GI50 [4]: 1810 nM; TGI [4]: 1580 nM; GI50 (LNCaP): 3720 nM; TGI (LNCaP): 3300 nM
